“And” between values parts separate entries of the source, which are not always exact repeats. Equal entries are not always repeated.
Test system: Fibroblast
Test: Multiplex assay against human fibroblast
Assay type: toxicity, cell-based
Method in brief: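 At seeding, live cells were stained with Hoechst33342, BioTracker Green Microtubule Cytoskeleton Dye, MitoTracker Red and Annexin V Alexa Fluor 680. After compound addition they were imaged on a CQ1 microscope at 37°C and 5% CO2, and CellPathfinder machine-learning gating sorted them into Hoechst high-intensity objects or normal cells, with normal cells further split into healthy, pyknosed or fragmented nuclei and pyknosed cells into mitotic or apoptotic. Tubulin, mitochondrial-mass and membrane-permeability phenotypes are given as per cents of cells with healthy nuclei.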

[1] = 12 h, 1 µM, compound concentration 1 uM, replicate 1
[2] = 12 h, 1 µM, compound concentration 1 uM, replicate 2
[3] = 12 h, 10 µM, compound concentration 10 uM, replicate 1
[4] = 12 h, 10 µM, compound concentration 10 uM, replicate 2
[5] = 24 h, 1 µM, compound concentration 1 uM, replicate 1
[6] = 24 h, 1 µM, compound concentration 1 uM, replicate 2
[7] = 24 h, 10 µM, compound concentration 10 uM, replicate 1
[8] = 24 h, 10 µM, compound concentration 10 uM, replicate 2
[9] = 48 h, 1 µM, compound concentration 1 uM, replicate 1
[10] = 48 h, 1 µM, compound concentration 1 uM, replicate 2
[11] = 48 h, 10 µM, compound concentration 10 uM, replicate 1
[12] = 48 h, 10 µM, compound concentration 10 uM, replicate 2

CS(=O)(=O)N1CCCC(NC(=O)[C@H](CCC2CCCCC2)NC(=O)c2ccc(CNc3ncnc4c3nnn4-c3ccccc3)cc2)C1 (stereo not given in full) [SR-301]
Population Apoptotic (%) [1]: 58% and 60% and 56%
Population Fragmented Nuclei (%) [1]: 22% and 18% and 20%
Population Healthy Nuclei (%) [1]: 31% and 27% and 35%
Population Hoechst High Intensity Objects (%) [1]: 21% and 15% and 12%
Population Membrane Permeable-Phenotype (%) [1]: 16% and 32% and 28%
Population Mitochondria Different-Phenotype (%) [1]: 13% and 12% and 26%
Population Mitotic Cells (%) [1]: 41% and 39% and 43%
Population Normal (%) [1]: 78% and 84% and 87%
Population Pyknosed Nuclei (%) [1]: 46% and 53% and 44%
Population Tubulin-Different-Phenotype (%) [1]: 47% and 61% and 57%
Total Cell Count [1]: 146 and 134
Population Apoptotic (%) [2]: 25% and 63% and 33%
Population Fragmented Nuclei (%) [2]: 14% and 11% and 7%
Population Healthy Nuclei (%) [2]: 81% and 70% and 89%
Population Mitochondria Different-Phenotype (%) [2]: 20% and 14% and 10%
Population Mitotic Cells (%) [2]: 75% and 36% and 66%
Population Normal (%) [2]: 80% and 86% and 94%
Population Tubulin-Different-Phenotype (%) [2]: 21% and 19% and 12%
Total Cell Count [2]: 135 and 58 and 69
Population Apoptotic (%) [3]: 94% and 85% and 73%
Population Fragmented Nuclei (%) [3]: 34% and 37% and 21%
Population Healthy Nuclei (%) [3]: 20% and 17% and 28%
Population Hoechst High Intensity Objects (%) [3]: 19% and 17% and 12%
Population Membrane Permeable-Phenotype (%) [3]: 36% and 16% and 19%
Population Mitochondria Different-Phenotype (%) [3]: 20% and 25% and 36%
Population Normal (%) [3]: 80% and 82% and 87%
Population Pyknosed Nuclei (%) [3]: 45% and 44% and 50%
Population Tubulin-Different-Phenotype (%) [3]: 32% and 48% and 51%
Total Cell Count [3]: 153 and 216 and 163
Population Apoptotic (%) [4]: 80% and 75% and 41%
Population Fragmented Nuclei (%) [4]: 39% and 27%
Population Healthy Nuclei (%) [4]: 25% and 58%
Population Membrane Permeable-Phenotype (%) [4]: 61% and 54% and 30%
Population Mitochondria Different-Phenotype (%) [4]: 66% and 54% and 34%
Population Mitotic Cells (%) [4]: 20% and 25% and 58%
Population Normal (%) [4]: 89% and 95% and 97%
Population Pyknosed Nuclei (%) [4]: 39% and 47% and 20%
Population Tubulin-Different-Phenotype (%) [4]: 55% and 54% and 34%
Total Cell Count [4]: 89 and 86 and 105
Population Apoptotic (%) [5]: 58% and 59% and 61%
Population Fragmented Nuclei (%) [5]: 20% and 24% and 25%
Population Healthy Nuclei (%) [5]: 39% and 33% and 42%
Population Hoechst High Intensity Objects (%) [5]: 18% and 10%
Population Membrane Permeable-Phenotype (%) [5]: 35% and 23% and 20%
Population Mitochondria Different-Phenotype (%) [5]: 17% and 9% and 18%
Population Mitotic Cells (%) [5]: 41% and 40% and 38%
Population Normal (%) [5]: 81% and 89%
Population Pyknosed Nuclei (%) [5]: 41% and 42% and 31%
Population Tubulin-Different-Phenotype (%) [5]: 53% and 66% and 52%
Total Cell Count [5]: 123 and 142 and 153
Population Fragmented Nuclei (%) [6]: 12% and 7%
Population Healthy Nuclei (%) [6]: 78% and 80% and 86%
Population Membrane Permeable-Phenotype (%) [6]: 7% and 6% and 3%
Population Mitochondria Different-Phenotype (%) [6]: 20% and 10% and 8%
Population Mitotic Cells (%) [6]: 87% and 60% and 55%
Population Normal (%) [6]: 80% and 95% and 96%
Population Pyknosed Nuclei (%) [6]: 9% and 12% and 6%
Population Tubulin-Different-Phenotype (%) [6]: 13% and 26% and 14%
Total Cell Count [6]: 148 and 64 and 84
Population Apoptotic (%) [7]: 84% and 87%
Population Fragmented Nuclei (%) [7]: 31% and 40% and 42%
Population Healthy Nuclei (%) [7]: 24% and 22%
Population Hoechst High Intensity Objects (%) [7]: 20% and 15% and 21%
Population Membrane Permeable-Phenotype (%) [7]: 23% and 21% and 17%
Population Mitochondria Different-Phenotype (%) [7]: 43% and 48% and 34%
Population Mitotic Cells (%) [7]: 15% and 12%
Population Normal (%) [7]: 79% and 84% and 78%
Population Pyknosed Nuclei (%) [7]: 43% and 36% and 35%
Population Tubulin-Different-Phenotype (%) [7]: 63% and 53% and 68%
Total Cell Count [7]: 154 and 214 and 166
Population Apoptotic (%) [8]: 91% and 94% and 89%
Population Fragmented Nuclei (%) [8]: 25% and 32% and 19%
Population Hoechst High Intensity Objects (%) [8]: 9%
Population Mitotic Cells (%) [8]: 8% and 5% and 10%
Population Normal (%) [8]: 90%
Population Pyknosed Nuclei (%) [8]: 49% and 50% and 21%
Total Cell Count [8]: 98 and 89 and 110
Population Apoptotic (%) [9]: 75% and 70%
Population Fragmented Nuclei (%) [9]: 38% and 39% and 30%
Population Healthy Nuclei (%) [9]: 46% and 41%
Population Hoechst High Intensity Objects (%) [9]: 25% and 18%
Population Membrane Permeable-Phenotype (%) [9]: 32% and 27% and 25%
Population Mitochondria Different-Phenotype (%) [9]: 8% and 9% and 10%
Population Mitotic Cells (%) [9]: 25% and 30%
Population Normal (%) [9]: 74% and 81%
Population Pyknosed Nuclei (%) [9]: 16% and 19% and 23%
Population Tubulin-Different-Phenotype (%) [9]: 43% and 48% and 50%
Total Cell Count [9]: 135 and 127 and 148
Population Apoptotic (%) [10]: 100% and 60%
Population Fragmented Nuclei (%) [10]: 19% and 21% and 22%
Population Healthy Nuclei (%) [10]: 80% and 73% and 75%
Population Hoechst High Intensity Objects (%) [10]: 8% and 7% and 5%
Population Membrane Permeable-Phenotype (%) [10]: 20% and 15% and 13%
Population Mitochondria Different-Phenotype (%) [10]: 3% and 1%
Population Normal (%) [10]: 91% and 92% and 94%
Population Pyknosed Nuclei (%) [10]: 0% and 4% and 1%
Population Tubulin-Different-Phenotype (%) [10]: 39% and 17% and 40%
Total Cell Count [10]: 131 and 116 and 118
Population Apoptotic (%) [11]: 85% and 83% and 92%
Population Fragmented Nuclei (%) [11]: 41% and 44% and 50%
Population Healthy Nuclei (%) [11]: 22% and 29% and 25%
Population Hoechst High Intensity Objects (%) [11]: 20% and 26%
Population Membrane Permeable-Phenotype (%) [11]: 32% and 23%
Population Mitochondria Different-Phenotype (%) [11]: 40% and 48% and 30%
Population Mitotic Cells (%) [11]: 15% and 16% and 7%
Population Normal (%) [11]: 79% and 73%
Population Pyknosed Nuclei (%) [11]: 35% and 25%
Population Tubulin-Different-Phenotype (%) [11]: 48% and 44% and 53%
Total Cell Count [11]: 141 and 195
Population Apoptotic (%) [12]: 84% and 100% and 94%
Population Fragmented Nuclei (%) [12]: 51% and 53%
Population Healthy Nuclei (%) [12]: 35% and 24% and 30%
Population Hoechst High Intensity Objects (%) [12]: 16% and 29%
Population Membrane Permeable-Phenotype (%) [12]: 34% and 14% and 27%
Population Mitochondria Different-Phenotype (%) [12]: 78% and 85% and 72%
Population Mitotic Cells (%) [12]: 0% and 5%
Population Normal (%) [12]: 83% and 70%
Population Pyknosed Nuclei (%) [12]: 20% and 24% and 15%
Population Tubulin-Different-Phenotype (%) [12]: 34% and 32% and 54%
Total Cell Count [12]: 89 and 137 and 153

Source: ChEMBL document CHEMBL4689842, “EUbOPEN Chemogenomics Library wave 1” (2021)
